# Test system: Fibroblast
# Test: Multiplex assay against human fibroblast
# Format: toxicity, cell-based
# Outline: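 With compound added, live cells were imaged on a CQ1 microscope at 37°C and 5% CO2; staining with Hoechst33342, BioTracker Green Microtubule Cytoskeleton Dye, MitoTracker Red and Annexin V Alexa Fluor 680 had been done at seeding. The CellPathfinder machine-learning gating scheme split cells into Hoechst high-intensity objects or normal cells, normal cells into healthy, pyknosed or fragmented nuclei, and pyknosed cells into mitotic or apoptotic. The tubulin, mitochondrial-mass and membrane-permeability phenotypes are per cents of healthy-nucleus cells.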
# [1] = 12 h, 1 µM, compound concentration 1 uM, replicate 1
# [2] = 12 h, 1 µM, compound concentration 1 uM, replicate 2
# [3] = 12 h, 10 µM, compound concentration 10 uM, replicate 1
# [4] = 12 h, 10 µM, compound concentration 10 uM, replicate 2
# [5] = 24 h, 1 µM, compound concentration 1 uM, replicate 1
# [6] = 24 h, 1 µM, compound concentration 1 uM, replicate 2
# [7] = 24 h, 10 µM, compound concentration 10 uM, replicate 1
# [8] = 24 h, 10 µM, compound concentration 10 uM, replicate 2
# [9] = 48 h, 1 µM, compound concentration 1 uM, replicate 1
# [10] = 48 h, 1 µM, compound concentration 1 uM, replicate 2
# [11] = 48 h, 10 µM, compound concentration 10 uM, replicate 1
# [12] = 48 h, 10 µM, compound concentration 10 uM, replicate 2
smiles,measurement,setting,value
Cc1sc2c(c1C)C(c1ccc(Cl)cc1)=N[C@H](CC(=O)OC(C)(C)C)c1nnc(C)n1-2,Population Apoptotic (%),[1],43%
same,Population Fragmented Nuclei (%),[1],15%
same,Population Healthy Nuclei (%),[1],62%
same,Population Hoechst High Intensity Objects (%),[1],2%
same,Population Membrane Permeable-Phenotype (%),[1],0%
same,Population Mitochondria Different-Phenotype (%),[1],5%
same,Population Mitotic Cells (%),[1],56%
same,Population Normal (%),[1],97%
same,Population Pyknosed Nuclei (%),[1],22%
same,Population Tubulin-Different-Phenotype (%),[1],30%
same,Total Cell Count,[1],180
same,Population Apoptotic (%),[2],33%
same,Population Fragmented Nuclei (%),[2],26%
same,Population Healthy Nuclei (%),[2],51%
same,Population Hoechst High Intensity Objects (%),[2],5%
same,Population Membrane Permeable-Phenotype (%),[2],15%
same,Population Mitochondria Different-Phenotype (%),[2],10%
same,Population Mitotic Cells (%),[2],66%
same,Population Normal (%),[2],94%
same,Population Tubulin-Different-Phenotype (%),[2],46%
same,Total Cell Count,[2],159
same,Population Apoptotic (%),[3],43%
same,Population Fragmented Nuclei (%),[3],19%
same,Population Healthy Nuclei (%),[3],55%
same,Population Hoechst High Intensity Objects (%),[3],7%
same,Population Membrane Permeable-Phenotype (%),[3],0%
same,Population Mitochondria Different-Phenotype (%),[3],15%
same,Population Mitotic Cells (%),[3],56%
same,Population Normal (%),[3],92%
same,Population Pyknosed Nuclei (%),[3],25%
same,Population Tubulin-Different-Phenotype (%),[3],90%
same,Total Cell Count,[3],128
same,Population Apoptotic (%),[4],51%
same,Population Fragmented Nuclei (%),[4],30%
same,Population Healthy Nuclei (%),[4],39%
same,Population Hoechst High Intensity Objects (%),[4],5%
same,Population Membrane Permeable-Phenotype (%),[4],4%
same,Population Mitochondria Different-Phenotype (%),[4],20%
same,Population Mitotic Cells (%),[4],48%
same,Population Normal (%),[4],94%
same,Population Pyknosed Nuclei (%),[4],29%
same,Population Tubulin-Different-Phenotype (%),[4],95%
same,Total Cell Count,[4],169
same,Population Apoptotic (%),[5],82%
same,Population Fragmented Nuclei (%),[5],17%
same,Population Healthy Nuclei (%),[5],60%
same,Population Hoechst High Intensity Objects (%),[5],2%
same,Population Membrane Permeable-Phenotype (%),[5],0%
same,Population Mitochondria Different-Phenotype (%),[5],2%
same,Population Mitotic Cells (%),[5],17%
same,Population Normal (%),[5],97%
same,Population Pyknosed Nuclei (%),[5],21%
same,Population Tubulin-Different-Phenotype (%),[5],29%
same,Total Cell Count,[5],186
same,Population Apoptotic (%),[6],46%
same,Population Fragmented Nuclei (%),[6],29%
same,Population Healthy Nuclei (%),[6],50%
same,Population Hoechst High Intensity Objects (%),[6],6%
same,Population Membrane Permeable-Phenotype (%),[6],11%
same,Population Mitochondria Different-Phenotype (%),[6],5%
same,Population Mitotic Cells (%),[6],53%
same,Population Normal (%),[6],93%
same,Population Pyknosed Nuclei (%),[6],20%
same,Population Tubulin-Different-Phenotype (%),[6],51%
same,Total Cell Count,[6],149
same,Population Apoptotic (%),[7],75%
same,Population Fragmented Nuclei (%),[7],16%
same,Population Healthy Nuclei (%),[7],69%
same,Population Hoechst High Intensity Objects (%),[7],8%
same,Population Membrane Permeable-Phenotype (%),[7],2%
same,Population Mitochondria Different-Phenotype (%),[7],19%
same,Population Mitotic Cells (%),[7],25%
same,Population Normal (%),[7],91%
same,Population Pyknosed Nuclei (%),[7],14%
same,Population Tubulin-Different-Phenotype (%),[7],76%
same,Total Cell Count,[7],123
same,Population Apoptotic (%),[8],51%
same,Population Fragmented Nuclei (%),[8],26%
same,Population Healthy Nuclei (%),[8],45%
same,Population Hoechst High Intensity Objects (%),[8],4%
same,Population Membrane Permeable-Phenotype (%),[8],4%
same,Population Mitochondria Different-Phenotype (%),[8],26%
same,Population Mitotic Cells (%),[8],48%
same,Population Normal (%),[8],95%
same,Population Pyknosed Nuclei (%),[8],27%
same,Population Tubulin-Different-Phenotype (%),[8],87%
same,Total Cell Count,[8],165
same,Population Apoptotic (%),[9],63%
same,Population Fragmented Nuclei (%),[9],19%
same,Population Healthy Nuclei (%),[9],66%
same,Population Hoechst High Intensity Objects (%),[9],5%
same,Population Membrane Permeable-Phenotype (%),[9],0%
same,Population Mitochondria Different-Phenotype (%),[9],2%
same,Population Mitotic Cells (%),[9],36%
same,Population Normal (%),[9],94%
same,Population Pyknosed Nuclei (%),[9],13%
same,Population Tubulin-Different-Phenotype (%),[9],28%
same,Total Cell Count,[9],170
same,Population Apoptotic (%),[10],53%
same,Population Fragmented Nuclei (%),[10],29%
same,Population Healthy Nuclei (%),[10],49%
same,Population Membrane Permeable-Phenotype (%),[10],12%
same,Population Mitochondria Different-Phenotype (%),[10],10%
same,Population Mitotic Cells (%),[10],46%
same,Population Normal (%),[10],95%
same,Population Pyknosed Nuclei (%),[10],21%
same,Population Tubulin-Different-Phenotype (%),[10],69%
same,Total Cell Count,[10],140
same,Population Apoptotic (%),[11],50%
same,Population Fragmented Nuclei (%),[11],21%
same,Population Healthy Nuclei (%),[11],66%
same,Population Hoechst High Intensity Objects (%),[11],1%
same,Population Membrane Permeable-Phenotype (%),[11],1%
same,Population Mitochondria Different-Phenotype (%),[11],13%
same,Population Mitotic Cells (%),[11],50%
same,Population Normal (%),[11],98%
same,Population Pyknosed Nuclei (%),[11],12%
same,Population Tubulin-Different-Phenotype (%),[11],70%
same,Total Cell Count,[11],134
same,Population Apoptotic (%),[12],63%
same,Population Fragmented Nuclei (%),[12],35%
same,Population Healthy Nuclei (%),[12],51%
same,Population Membrane Permeable-Phenotype (%),[12],4%
same,Population Mitochondria Different-Phenotype (%),[12],9%
same,Population Mitotic Cells (%),[12],36%
same,Population Pyknosed Nuclei (%),[12],13%
same,Population Tubulin-Different-Phenotype (%),[12],88%
same,Total Cell Count,[12],170
CC(C)(C)c1ccc(CSc2cnn(C(C)(C)C)c(=O)c2Cl)cc1 [PYRIDABEN],Population Apoptotic (%),[1],46%
same,Population Fragmented Nuclei (%),[1],15%
same,Population Healthy Nuclei (%),[1],66%
same,Population Hoechst High Intensity Objects (%),[1],1%
same,Population Membrane Permeable-Phenotype (%),[1],3%
same,Population Mitochondria Different-Phenotype (%),[1],1%
same,Population Mitotic Cells (%),[1],53%
same,Population Normal (%),[1],98%
same,Population Pyknosed Nuclei (%),[1],17%
same,Population Tubulin-Different-Phenotype (%),[1],28%
same,Total Cell Count,[1],148
same,Population Apoptotic (%),[2],44%
same,Population Fragmented Nuclei (%),[2],27%
same,Population Healthy Nuclei (%),[2],47%
same,Population Hoechst High Intensity Objects (%),[2],4%
same,Population Membrane Permeable-Phenotype (%),[2],12%
same,Population Mitochondria Different-Phenotype (%),[2],7%
same,Population Mitotic Cells (%),[2],55%
same,Population Normal (%),[2],95%
same,Population Pyknosed Nuclei (%),[2],25%
same,Population Tubulin-Different-Phenotype (%),[2],57%
same,Total Cell Count,[2],142
same,Population Apoptotic (%),[3],25%
same,Population Fragmented Nuclei (%),[3],11%
same,Population Healthy Nuclei (%),[3],68%
same,Population Hoechst High Intensity Objects (%),[3],4%
same,Population Membrane Permeable-Phenotype (%),[3],2%
same,Population Mitochondria Different-Phenotype (%),[3],5%
same,Population Mitotic Cells (%),[3],74%
same,Population Normal (%),[3],95%
same,Population Pyknosed Nuclei (%),[3],20%
same,Population Tubulin-Different-Phenotype (%),[3],35%
same,Total Cell Count,[3],139
same,Population Apoptotic (%),[4],47%
same,Population Fragmented Nuclei (%),[4],25%
same,Population Healthy Nuclei (%),[4],49%
same,Population Hoechst High Intensity Objects (%),[4],1%
same,Population Membrane Permeable-Phenotype (%),[4],12%
same,Population Mitochondria Different-Phenotype (%),[4],4%
same,Population Mitotic Cells (%),[4],52%
same,Population Normal (%),[4],98%
same,Population Pyknosed Nuclei (%),[4],25%
same,Population Tubulin-Different-Phenotype (%),[4],54%
same,Total Cell Count,[4],136
same,Population Apoptotic (%),[5],35%
same,Population Fragmented Nuclei (%),[5],17%
same,Population Healthy Nuclei (%),[5],71%
same,Population Hoechst High Intensity Objects (%),[5],0%
same,Population Membrane Permeable-Phenotype (%),[5],0%
same,Population Mitochondria Different-Phenotype (%),[5],2%
same,Population Mitotic Cells (%),[5],64%
same,Population Normal (%),[5],99%
same,Population Pyknosed Nuclei (%),[5],11%
same,Population Tubulin-Different-Phenotype (%),[5],20%
same,Total Cell Count,[5],148
same,Population Apoptotic (%),[6],36%
same,Population Fragmented Nuclei (%),[6],30%
same,Population Healthy Nuclei (%),[6],48%
same,Population Hoechst High Intensity Objects (%),[6],4%
same,Population Membrane Permeable-Phenotype (%),[6],7%
same,Population Mitochondria Different-Phenotype (%),[6],8%
same,Population Mitotic Cells (%),[6],63%
same,Population Normal (%),[6],95%
same,Population Pyknosed Nuclei (%),[6],21%
same,Population Tubulin-Different-Phenotype (%),[6],50%
same,Population Apoptotic (%),[7],56%
same,Population Fragmented Nuclei (%),[7],13%
same,Population Healthy Nuclei (%),[7],62%
same,Population Hoechst High Intensity Objects (%),[7],2%
same,Population Membrane Permeable-Phenotype (%),[7],1%
same,Population Mitochondria Different-Phenotype (%),[7],7%
same,Population Mitotic Cells (%),[7],43%
same,Population Normal (%),[7],97%
same,Population Pyknosed Nuclei (%),[7],23%
same,Population Tubulin-Different-Phenotype (%),[7],40%
same,Total Cell Count,[7],139
same,Population Apoptotic (%),[8],54%
same,Population Fragmented Nuclei (%),[8],28%
same,Population Healthy Nuclei (%),[8],48%
same,Population Hoechst High Intensity Objects (%),[8],0%
same,Population Membrane Permeable-Phenotype (%),[8],9%
same,Population Mitochondria Different-Phenotype (%),[8],9%
same,Population Mitotic Cells (%),[8],45%
same,Population Normal (%),[8],99%
same,Population Pyknosed Nuclei (%),[8],22%
same,Population Tubulin-Different-Phenotype (%),[8],53%
same,Total Cell Count,[8],136
same,Population Apoptotic (%),[9],50%
same,Population Fragmented Nuclei (%),[9],27%
same,Population Healthy Nuclei (%),[9],62%
same,Population Hoechst High Intensity Objects (%),[9],1%
same,Population Membrane Permeable-Phenotype (%),[9],0%
same,Population Mitochondria Different-Phenotype (%),[9],4%
same,Population Mitotic Cells (%),[9],50%
same,Population Normal (%),[9],98%
same,Population Pyknosed Nuclei (%),[9],9%
same,Population Tubulin-Different-Phenotype (%),[9],28%
same,Total Cell Count,[9],164
same,Population Apoptotic (%),[10],45%
same,Population Fragmented Nuclei (%),[10],43%
same,Population Healthy Nuclei (%),[10],41%
same,Population Hoechst High Intensity Objects (%),[10],4%
same,Population Membrane Permeable-Phenotype (%),[10],6%
same,Population Mitochondria Different-Phenotype (%),[10],15%
same,Population Mitotic Cells (%),[10],54%
same,Population Normal (%),[10],95%
same,Population Pyknosed Nuclei (%),[10],15%
same,Population Tubulin-Different-Phenotype (%),[10],63%
same,Total Cell Count,[10],153
same,Population Apoptotic (%),[11],72%
same,Population Fragmented Nuclei (%),[11],19%
same,Population Healthy Nuclei (%),[11],62%
same,Population Hoechst High Intensity Objects (%),[11],4%
same,Population Membrane Permeable-Phenotype (%),[11],0%
same,Population Mitochondria Different-Phenotype (%),[11],8%
same,Population Mitotic Cells (%),[11],28%
same,Population Normal (%),[11],95%
same,Population Pyknosed Nuclei (%),[11],18%
same,Population Tubulin-Different-Phenotype (%),[11],49%
same,Total Cell Count,[11],143
same,Population Apoptotic (%),[12],63%
same,Population Fragmented Nuclei (%),[12],36%
same,Population Healthy Nuclei (%),[12],48%
same,Population Hoechst High Intensity Objects (%),[12],5%
same,Population Membrane Permeable-Phenotype (%),[12],8%
same,Population Mitochondria Different-Phenotype (%),[12],10%
same,Population Mitotic Cells (%),[12],36%
same,Population Normal (%),[12],94%
same,Population Pyknosed Nuclei (%),[12],15%
same,Population Tubulin-Different-Phenotype (%),[12],58%
same,Total Cell Count,[12],131

# Reference: ChEMBL document CHEMBL5058577, “EUbOPEN Chemogenomics Library 2 (Multiplex)” (2022)
